Assay results gathered from unrelated publications.
Compare with care: the assays were run in different laboratories.
Target: BDNF/NT-3 growth factors receptor (NTRK2, Homo sapiens, UniProt Q16620)

SMILES	read-out	technique	concentration	remaining binding [%]
c1cncc(-c2cccc(Nc3nccc(NC4CCCCC4)n3)c2)c1	binding	competition with immobilised ligand	10 µM	16
C[C@@H](c1ccc(-n2cnc3c(N)ncnc32)cc1)N1CCc2nn(C)c(Cc3ccccc3)c2C1=O	binding	competition with immobilised ligand	0.1 µM	24
CCS(=O)(=O)c1cc2cc(C[C@@](O)(CC(C)(C)c3ccc(F)cc3C(N)=O)C(F)(F)F)[nH]c2cn1	cell-free assay	competition with immobilised ligand	1 µM	84
FC(F)(F)Oc1cccc(-c2cnc3ccc(-c4ccncc4)nn23)c1	cell-free assay	competition with immobilised ligand	5 µM	8.9
O=C(c1ccc(Nc2ncc(Cl)c(-c3cc4ccccc4s3)n2)cc1)N1CCC(N2CCCC2)CC1	binding	competition with immobilised ligand	1 µM	13
CN(c1nccc(-c2cnn3ncccc23)n1)C1CC1	binding		1 µM	100
CN(C)CC#Cc1ccc(OCCCc2sc(N3CCc4cccc(C(=O)Nc5nc6ccccc6s5)c4C3)nc2C(=O)O)c(F)c1	cell-free assay	competition with immobilised ligand	1 µM	100
C[C@H]1CCN(c2nccc(-c3cnn4ncccc34)n2)C1	binding		1 µM	61
O=C(NCC1CCOCC1)c1n[nH]cc1NC(=O)c1c(F)cccc1F	binding	competition with immobilised ligand	1 µM	100
O=C(NCCCN1CCOCC1)c1ccc(Nc2ncc(Cl)c(-c3ccc(Cl)s3)n2)cc1	binding	competition with immobilised ligand	1 µM	15
CC(C)CC(=O)N1CCc2nc(-c3ccc(Br)cc3)nc(N(C)Cc3ccccc3)c2C1	cell-free assay	competition with immobilised ligand	0.1 µM	100
Cc1cnn2ncc(-c3ccnc(N(C)C)n3)c2c1	binding		1 µM	84
O=C(NCCCN1CCOCC1)c1ccc(Nc2nccc(-c3cc4ccccc4s3)n2)cc1	binding	competition with immobilised ligand	1 µM	69
CCCCN(CCCC)C(=O)CN1C[C@@H](c2cc(OC)c3c(c2)OCO3)[C@H](C(=O)O)[C@H]1CC(C)(C)CCC	cell-free assay	competition with immobilised ligand	1 µM	98.3
CN(C)c1nccc(-c2cnc3ncccn23)n1	binding		1 µM	65
CNC(=O)[C@@H]1CC[C@@H](n2c(-c3ccc4cnccc4c3)nc3ccc(C(=O)NCc4cccc(C(N)=O)c4)cc32)C1	binding	competition with immobilised ligand	1 µM	100
O=C(Nc1cnc(Oc2ccc(F)cc2)nc1)N1CCc2ncccc2[C@@H]1c1ccc(F)cc1	cell-free assay	competition with immobilised ligand	1 µM	100
N[C@@H]1CCN(c2nccc(-c3cnn4ncccc34)n2)C1	binding		1 µM	100
COc1ncc2cc3ccccc3nc2c1C#N	cell-free assay	competition with immobilised ligand	5 µM	98
CN(C)c1ncc(F)c(-c2cnn3ncccc23)n1	binding		1 µM	64
O=C(O)[C@@H]1[C@@H](Cn2nnc3ccccc3c2=O)CC[C@H]1C(=O)c1ccc(OCCC2CCOCC2)cc1	cell-free assay	competition with immobilised ligand	1 µM	93
